# Rows were chosen to be rich in hits. Some 2.3% of all compounds tested hit in one or more screens of this group.
# TAAR1 ag = agonists of human TAAR1 | activation, % at 3 µM | 360,000 tested, 0.99% active | CHO RD-HGA16 TAAR1, Fluo-8 calcium fluorescence; vehicle wells 0%, saturating PEA agonist 100% | Q96RJ0;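 active = activation above the mean activation of all test compounds in the run plus 3 SD, cut at about 38% in these data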
#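 Test system: RD-HGA16 (CHO) cells co-expressing Gα16 and hTAAR1 | Doses: Single dose, 3 µM | Schedule: 17-24 h seeding, 75 min 37 °C dye, 30 min RT | Evaluation: % activation from peak over basal fluorescence ratio, DMSO-to-PEA scaled | Technique: Kinetic Fluo-8 calcium fluorescence | Benchmarks: Low control DMSO, high control PEA (EC100)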
# OXTR potentiate = human OXTR potentiation. AID 2445. CHO-OTR cells, Fluo-8 calcium fluorescence, potentiator mode; 0% = oxytocin EC15, 100% = EC100. activation, % at 3 µM. 320,000 tested, 0.061% active. P30559;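 active = activation above that plate's cutoff, the mean activation of tested compounds plus 3 SD, cut at about 6.6% in these data, passing the limit was not always enough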;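 also: 100% uses oxytocin at 75 nM as the full agonist control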
#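 test system = CHO-OTR cells, human receptor | compound = single-point 3.0 µM | schedule = 6 min compound pre-incubation at room temperature, 100 s kinetic read | signal = Fluo-8 no-wash calcium dye fluorescence, excitation 470-495 nm, emission 515-575 nm | repeats = single well per compound, singlicate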
# TAAR1 antagonist = antagonists of human TAAR1. CHO RD-HGA16 TAAR1, Fluo-8 calcium fluorescence, antagonist. Q96RJ0. AID 624466. inhibition, % at 3 µM. 360,000 tested, 1.5% active;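 active = inhibition above a per-plate cutoff, the mean inhibition of test compounds on that plate plus 3 SD, cut at about 49% in these data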;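 also: 0% = DMSO plus EC80 beta-PEA response and 100% = DMSO alone without agonist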
#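 test system = CHO RD-HGA16 cells bearing hTAAR1 | replication = singlicate | controls = DMSO-only wells and EC80 β-PEA-stimulated wells | reagent = EC80 β-phenethylamine stimulus | read-out basis = percent inhibition of PEA-evoked calcium signal, max/basal emission ratio | schedule = seeding 17-24 h prior, 75-min 37 °C, 30-min RT dye loading | signal = kinetic Fluo-8 calcium fluorescence measurement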
# V1R ag counter = V1a receptor agonism, counter-screen for OXTR agonists; CHO-V1R cells, Fluo-8 calcium fluorescence, agonist mode; 0% DMSO, 100% 3 nM vasopressin; activation, % at 3 µM; 320,000 tested, 0.25% active; AID 2797;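 active = activation above the mean activation of all tested compounds plus 3 SD, per screening run, cut at about 20% in these data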;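 also: signal is peak over basal fluorescence ratio across a 100 second FLIPR read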
# Target sequence (P37288 whole entry, looked up): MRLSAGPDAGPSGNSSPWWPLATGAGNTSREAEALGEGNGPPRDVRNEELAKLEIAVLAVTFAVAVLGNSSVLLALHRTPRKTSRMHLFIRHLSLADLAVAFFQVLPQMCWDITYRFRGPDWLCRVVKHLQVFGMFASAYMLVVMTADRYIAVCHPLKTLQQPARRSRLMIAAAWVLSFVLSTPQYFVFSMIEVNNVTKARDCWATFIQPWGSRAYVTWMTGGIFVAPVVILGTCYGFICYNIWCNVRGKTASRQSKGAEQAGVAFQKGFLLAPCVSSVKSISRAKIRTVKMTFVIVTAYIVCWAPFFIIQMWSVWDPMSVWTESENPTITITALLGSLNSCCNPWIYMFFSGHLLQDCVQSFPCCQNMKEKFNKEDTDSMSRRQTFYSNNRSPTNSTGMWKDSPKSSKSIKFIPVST
# OXTR ag = activates the human oxytocin receptor | P30559 | CHO-OTR cells, Fluo-8 calcium fluorescence; normalized: DMSO 0%, oxytocin 100% | activation, % at 3 µM | 320,000 tested, 0.32% active | AID 2435;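 active = activation above the mean of all tested compounds plus 3 SD, cutoff set per screening run, cut at about 20% in these data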;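 also: peak over basal fluorescence ratio from a 100 s FLIPR kinetic read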
# TAAR1 nonsel count = nonselective antagonism, TAAR1 counter-screen. counterscreen cell line, calcium fluorescence, antagonist mode. AID 651780. 2,400 tested, 77% active. inhibition, % at 3 µM. shares compounds with TAAR1 antagonist; in the data active = inhibition above about 22%;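 also: CHO-Ga16 host cells stimulated with ATP at an EC80 level; 0% = agonist EC80 plus vehicle and 100% = vehicle without agonist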
# TAAR1 ant conf = confirmation of human TAAR1 antagonists. inhibition, % at 3 µM. shares compounds with TAAR1 antagonist. TAAR1-expressing cells, fluorescence antagonist read-out. 2,400 tested, 40% active; in the data active = inhibition above about 49%;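 also: CHO-Ga16 host cells challenged with agonist PEA near its EC80; 0% = agonist at EC80 plus vehicle and 100% = vehicle with no agonist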
# Ga16 nonsel ag = nonselective Ga16 agonist in TAAR1 antagonist counter-screen; shares compounds with TAAR1 antagonist; Ga16-expressing cells, calcium fluorescence, agonist counterscreen; activation, % at 3 µM; 2,400 tested, 18% active; AID 651953; in the data active = activation above about 12%;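 also: 0% = vehicle wells and 100% = saturating stimulus response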
# TAAR1 ag count = activates human TAAR1 in antagonist counter-screen. shares compounds with TAAR1 antagonist. hTAAR1 cell line, fluorescence activation, agonist mode. activation, % at 3 µM. 2,400 tested, 2% active; in the data active = activation above about 37%;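 also: CHO cells stably expressing TAAR1 with calcium dye readout; 0% = DMSO vehicle and 100% = full agonist response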
# Active calls of the source: *; / = not tested or not shown.
SMILES,TAAR1 ag,OXTR potentiate,TAAR1 antagonist,V1R ag counter,OXTR ag,TAAR1 nonsel count,TAAR1 ant conf,Ga16 nonsel ag,TAAR1 ag count
CC(=O)c1c(C)[nH]c(C(=O)Nc2cccc(S(=O)(=O)N(C)c3ccccc3)c2)c1C,17,-13,61*,10,8,44*,66*,14*,13
O=S1(=O)N[C@H](Cc2ccccc2)COc2cc(Br)ccc21,-1,/,-25,/,/,/,/,/,/
Cc1cc(C(=O)CSc2ccc(F)cc2)cc(C)c1OC(=S)N(C)C,4,-27,78*,0,-1,34*,60*,11,8
O=C1NC(=O)C2(COC(c3cccc([N+](=O)[O-])c3)OC2)S1 (centres undefined),4,-17,-17,1,0,/,/,/,/
COc1ccc(-c2[nH]c3ccccc3c2SCCNC(=O)c2ccccc2)cc1,2,-7,70*,0,0,23*,41,5,5
CCCOc1cccc(C(=O)N(Cc2ccco2)C2CCS(=O)(=O)C2)c1 (centres undefined),-5,-3,102*,0,-1,0,0,0,-1
COc1ccccc1CN(Cc1nc2ccccc2c(=O)[nH]1)S(=O)(=O)c1ccc2ccccc2c1,7,-16,70*,2,0,25*,56*,7,10
CCOC(=O)Cn1c(COc2ccccc2OC)[n+](C)c2ccccc21,0,3,8,-2,0,/,/,/,/
Cc1ccc(NC(=O)c2ccc(N3CCOCC3)c([N+](=O)[O-])c2)cc1S(=O)(=O)N1CCOCC1,32,-9,68*,8,17,42*,60*,16*,13
NS(=O)(=O)c1cccc(NC(=O)c2cc(-c3cccs3)nc3ccccc23)c1,11,-2,67*,0,1,37*,50*,8,10
COC(=O)[C@]1(Cc2ccccc2)N[C@H](CN(C)C(=O)c2ccccc2)[C@@H]2C(=O)N(Cc3ccccc3)C(=O)[C@@H]21,1,-2,-3,1,-2,/,/,/,/
O=C(COc1ccc(Cl)cc1)Nc1cccc(-c2ccc(N3CCOCC3)nn2)c1,13,-3,68*,0,-2,32*,45,7,4
O=C(NCC1CCCCC1)c1ccc([N+](=O)[O-])cc1,2,2,1,1,-2,/,/,/,/
CCCc1c(-c2ccccc2F)ncn1CCc1ccccc1OC,17,/,38,/,/,/,/,/,/
COC1OCC(O)C(OC(=O)c2ccccc2)C1OC(=O)c1ccccc1 (centres undefined),1,/,3,/,/,/,/,/,/
COc1ccc(CCNC(=O)Cn2c([N+](=O)[O-])cnc2C)cc1OC,1,-17,-7,0,0,/,/,/,/
O=C(CSc1ccccn1)Nc1cccc(NC(=O)CSc2ccccn2)n1,31,-14,60*,0,3,34*,46,14*,12
CN1CCc2nc3ccccc3c(C(=O)OCC(=O)N(CCC#N)c3ccccc3)c2C1,17,-19,51*,-1,9,23*,47,8,10
Cc1ccnn1CCC(=O)O,0,-3,-21,1,0,/,/,/,/
COc1ccc(-c2csc(NC(=O)CN3C(=O)C4CCCCC4C3=O)n2)cc1OC (centres undefined),17,-13,52*,5,3,24*,36,13*,16
Cc1ccccc1-c1cc(C(=O)NCc2ccc(OC(F)(F)F)cc2)n(CC2CC(c3cccnc3)=NO2)n1 (centres undefined),16,1,70*,3,0,36*,53*,7,11
